The source of these data is PMC2195906 (The Journal of Experimental Medicine, 2001).

Assay [1] concerns purified mitochondria, inner membrane. Nature of the assay: Respirometry: NADH-dependent oxygen consumption. It counts as biochemical, mouse. The note with it: Bcl-2 0.8 μM pretreated 10 min; other agents added; Fig. 5 A, 6 B. The essentials: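 Oxygen uptake was recorded by Clark electrode at 37°C (mannitol/KCl/MgCl2/BSA/KH2PO4 medium, pH 7.4) after 2 mM NADH and 1 μM peptide, with rotenone added to test sensitivity; rates are in nmol O2/min/mg protein. For inhibitor tests, mitochondria were pretreated 10 min with 0.8 μM Bcl-2 or 10 μM BA before succinate plus CCCP or NADH. In the kinetics, 15 μM cytochrome c oxidation was followed in parallel, with 100% set by 2.5 mM laurylmaltoside.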

Assay [2] has as its system ANT. The note with it: ref 8 26 28 40; cited from earlier work.
Assay [3] can be described thus: Binding of FITC–Vpr52-96 to purified mitochondria. Further details: species or system mouse. The note with it: for effect on binding of Vpr52-96 to purified mitochondria: 10 min preincubation with inhibitors, Fig. 7 B.
The test system of assay [4] is ANT proteoliposomes. Nature of the assay: Binding of FITC-labeled Vpr52-96 to ANT proteoliposomes. Further details: species or system rat. The note with it: FITC–Vpr52-96 (2 μM in Fig. 2 B); BA 50 μM; Bcl-2 800 nM preincubated (Fig. 8 B). The essentials: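 ANT was purified from rat heart mitochondria (Triton X-100 extraction, hydroxyapatite, then cation-exchange with a 0–1 M NaCl gradient) and reconstituted at 0.1 mg/ml into phosphatidylcholine/cardiolipin liposomes, then dialysed overnight at 4°C. Proteoliposomes were exposed 30 min to FITC-peptide in 125 mM sucrose/10 mM Hepes pH 7.4, ultracentrifuged (290,000 g, 45 min, 10°C) and read by flow cytometry. Inhibitors were preincubated and washed out; mean ± SD, n = 3.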

Assay [5] relates to purified mitochondria (ΔΨm). Briefly: ΔΨm dissipation in purified mitochondria, effect of inhibitors. It is filed as biochemical, mouse. Conditions: purified mitochondria; Fig. 6 B–E.
Assay [6] has as its target T1, ANT (Rattus norvegicus, UniProt Q05962).
T1 sequence (Q05962 1-298): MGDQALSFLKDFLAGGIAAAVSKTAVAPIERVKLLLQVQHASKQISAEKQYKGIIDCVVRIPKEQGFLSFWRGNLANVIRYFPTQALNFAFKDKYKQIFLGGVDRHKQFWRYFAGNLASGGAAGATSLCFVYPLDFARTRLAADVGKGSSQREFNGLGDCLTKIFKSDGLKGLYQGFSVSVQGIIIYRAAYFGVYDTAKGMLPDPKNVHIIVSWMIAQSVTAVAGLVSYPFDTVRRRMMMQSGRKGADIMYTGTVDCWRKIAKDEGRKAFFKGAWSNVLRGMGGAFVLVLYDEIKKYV
Briefly: Plasmon resonance. It is filed as binding. The note with it: for binding affinity for ANT (in words): surface plasmon resonance, purified detergent-solubilized ANT. (In SPR one partner is held on a chip, and binding of the other changes the refractive index at the surface.)

For another assay, the system named is COS cells. Nature of the assay: ΔΨm dissipation in microinjected COS cells. It is filed as cell-based. The essentials: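 COS cells grown in DMEM Glutamax with Hepes, antibiotics and 10% FCS on a premarked coverslip area (>200 cells per experiment). Cells were injected into the cytoplasm (200 hPa, 0.5 s) with PBS pH 7.2, recombinant human Bcl-2 (residues 1–218; 10 μM in the injection solution) or 2 μM König's polyanion.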

For assay [7], the system named is ANT. Briefly: Affinity purification of ANT by biotinylated Vpr52-96 and immunoblot. It counts as binding, mouse. The note with it: Fig. 7 C.
In assay [8] the test system is purified mitochondria (respiratory control). Nature of the assay: Respiratory control. It is filed as biochemical, mouse. Conditions: 1 μM Vpr-derived peptides, 10 min. The essentials:
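Clark-electrode oxygraphy at 37°C in 0.3 M mannitol, 10 mM KCl, 5 mM MgCl2, 1 mg/ml BSA, 10 mM KH2PO4, pH 7.4. Purified mitochondria were pretreated 10 min with 1 μM peptide; succinate oxidation was followed with sequential ADP, oligomycin and CCCP additions. Mean of three determinations.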

The subject of assay [9] is ANT proteoliposomes. Nature of the assay: Pore-opening assay: 4-MUP release from ANT proteoliposomes. It is filed as biochemical, rat. The note with it: peptides 1 μM, 60 min, Atr 200 μM = 100%, Fig. 2 C. The essentials:
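ANT purified from rat heart mitochondria, reconstituted into PC/cardiolipin liposomes, sonicated on ice with 1 mM 4-MUP/10 mM KCl, gel-filtered. Diluted in 10 mM Hepes, 125 mM saccharose pH 7.4, peptide 1 h RT; inhibitors added 30 min earlier. Alkaline phosphatase (0.5 mM MgCl2) 15 min 37°C, stopped at pH 10. 4-MU fluorescence 360/450 nm. Release = % of atractyloside response after untreated background subtraction; n = 3, SD.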

“Also recorded” adds a separate entry of the source. Ends that are not written are not given here. * marks the point of attachment. Biotin = O=C1N[C@H]2[C@H](CS[C@H]2CCCCC(=O)*)N1

For the compound `Nc1ncnc2c1ncn2[C@@H]1O[C@H](COP(=O)(O)OP(=O)(O)O)[C@@H](O)[C@H]1O` [ADP, reference compound], the “effect on Vpr-induced NADH-dependent oxygen consumption” value in assay [1] is listed as “strongly inhibited the Vpr-dependent, NADH-stimulated oxygen consumption”.
For `C=C1[C@@H]2CC[C@H]3[C@]4(C)C[C@H](O[C@@H]5O[C@H](CO)[C@@H](OS(=O)(=O)O)[C@H](OS(=O)(=O)O)[C@H]5OC(=O)CC(C)C)C[C@@H](C(=O)O)[C@H]4CC[C@]3(C2)[C@H]1O` [Atr, atractyloside, reference compound], in the assay on ANT [2], the “effect on ANT pore formation” value is “cause ANT (which normally is a strictly specific ADP/ATP antiporter) to form a nonspecific pore”.
As for `CO[C@H](C/C=C\C=C\CC/C=C/C[C@H](C)/C=C/C(=C\C(=O)O)CC(=O)O)/C(C)=C\C=C(/C)C(=O)O` [BA, bongkrekic acid], the “effect on binding of Vpr52-96 to purified mitochondria” value (shortened to “effect on binding”) in assay [3] is reported as “partially reduced; also recorded: reduces the binding of Vpr to mitochondria to some extent”. In addition, the “effect on Vpr binding to ANT proteoliposomes” value in the assay with ANT proteoliposomes [4] was “inhibited”. Besides, the “protection against Vpr-induced inner MMP (in words)” value (“protection” for short) in assay [5] is “also inhibited the manifestations of inner MMP”.
For the compound `C=C(C)[C@H]1Cc2c(ccc3c2O[C@@H]2COc4cc(OC)c(OC)cc4[C@@H]2C3=O)O1` [rotenone, reference compound], the “effect on Vpr-induced NADH-dependent oxygen consumption” value in assay [1] was “fully sensitive to rotenone”.
Turning to “FITC-labeled Vpr52-96: FITC-labeled Vpr52-96 (DTWAGVEAIIRILQQLLFIHFRIGCRHSRIGVTRQRRARNGASRS; also: FITC label, position not given here)”, in assay [3] (0.5 μM FITC–Vpr52-96, Fig. 7 A), the “binding of FITC-labeled Vpr52-96 to intact mitochondria” value was “rapidly bound to intact mitochondria and then provoked ΔΨm loss”.
Take “HWWRAESDEARRCYNDPKCCDFVTNR [irrelevant control (Co.), reference compound]”: the “sensorgram: increase of binding as a function of time” value at ANT [6] (plasmon resonance, association and dissociation phase, Fig. 1 A) is on record as “Only the sensorgram of the interaction with Vpr52-96 exhibits an increase of binding”.
As to König's polyanion [PA10], the “effect on Vpr action on intact cells (in words)” value in the assay with COS cells (2 μM PA10 microinjected, 1 μM Vpr52-96, 3 h) is “also inhibited the effect of Vpr52-96 on intact cells”. Moreover, the “effect on binding” value in assay [3] is reported as “completely abolished; also recorded: completely blocks the binding of Vpr52-96 to intact mitochondria”. Also, the “effect on Vpr52-96-mediated purification of ANT, intact mitochondria” value in the assay with ANT [7] (5 μM biotinylated Vpr52-96, 30 min RT, lysed after incubation) is “fully abolished”. Further, in the assay on ANT [7] (mitochondria lysed before incubation with 5 μM biotinylated Vpr52-96), the “effect on Vpr52-96-mediated purification of ANT, Triton-solubilized mitochondria” value is recorded as “did not affect”. In assay [5], the “protection” value is reported as “also inhibited the manifestations of inner MMP”.
With Vpr1-51: NH2-terminal moiety of Vpr, the “effect on RC (in words)” value in [8] is recorded as “but not Vpr1-51”. In addition, the “permeabilization of ANT proteoliposomes” value in the assay with ANT proteoliposomes [9] was “but not the NH2-terminal moiety of Vpr [Vpr1-51]”.
With “Vpr: Vpr added extracellularly to intact cells; Fig. 6 A legend gives 1 μM Vpr52-96”, the “vehicle-microinjected cells with complete ΔΨm dissipation” value in the assay on COS cells (1 μM Vpr52-96 (Fig. 6 A), 3 h, n = 3) amounted to 61 ± 8%.
For “biotin–Vpr52-96: NH2-terminally biotinylated Vpr52-96 (Biotin-DTWAGVEAIIRILQQLLFIHFRIGCRHSRIGVTRQRRARNGASRS)”, the “binding affinity for ANT (in words)” value with ANT [6] is “affinity in the nanomolar range”.
On to “biotin–Vpr52-96[R73,80A]: mutated biotin–Vpr52-96[R73,80A], immobilized on biosensor chip (Biotin-DTWAGVEAIIRILQQLLFIHFAIGCRHSAIGVTRQRRARNGASRS)”, for which the “binding affinity for ANT (in words)” value with ANT [6] is “to a far lesser extent”.
Take cyclosporin A [CsA]: the “effect on binding” value in assay [3] is recorded as “not affected”. Besides, the “protection” value in assay [5] is on record as “also inhibited the manifestations of inner MMP”.
